NF-kB neuron act – raises NF-kB expression in human neuronal cells; NF-kB reporter expression; active compounds read high; fold change at 12.5 µM; 190,000 tested, 1.6% active; AID 1239; in the data active means fold change above about 3.3
STAT1 act – STAT1 signaling activation | NIH 3T3 STAT1-luciferase reporter, IFN-gamma, luminescence; 100% = IFN-gamma alone, no compound | activation (% of control), % at 5.5 µM | 200,000 tested, 2.6% active;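 active means activation above the screen-wide mean activation plus 3 SD, cut at about 130% in these data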
STAT3 activator – activators of IL-6 induced STAT3 signaling. U3A cells, IL-6 STAT3-luciferase reporter, luminescence; 100% = signal with IL-6 EC80 alone. activation (% of control), % at 5.6 µM. 190,000 tested, 0.91% active. AID 871;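 active means activation above the screen-wide mean of compound activation plus 3 SD, cut at about 130% in these data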
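Material: human U3A cells carrying STAT3-luciferase construct. Measured by: reporter luminescence signal. Timing: compound 1 h, then IL-6 6 h at 37 °C.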
STAT1 inh – reduces IFN-gamma driven STAT1 reporter signal; 200,000 tested, 0.35% active; inhibition, % at 5.5 µM; AID 920; NIH 3T3 STAT1-luciferase reporter, luminescence;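 active means inhibition above a set limit, the mean inhibition across all tested compounds plus 3 SD, cut at about 34% in these data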
STAT3 inh – STAT3 signaling inhibition | U3A cells, IL-6 STAT3-luciferase reporter, luminescence; host cell line lacks STAT1 | 190,000 tested, 0.89% active | AID 862 | inhibition, % at 5.5 µM;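 active means inhibition above the mean inhibition across all screened compounds plus 3 SD, cut at about 44% in these data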
APP 5'UTR act – APP 5'UTR luciferase reporter activation; SH-SY5Y APP 5'UTR luciferase reporter, luminescence; zero percent = DMSO vehicle wells; activation, % at 2 µM; 190,000 tested, 1% active; AID 1276;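 active means activation above a set limit, based on mean plus 3 SD of controls, cut at about 140% in these data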
Of the large screens only hits and unclear results are named; the others gave an inactive call. An excerpt weighted towards active compounds, which were near 4.9% of everything screened.

CN(C)CCCN(C(=O)/C=C/c1cccs1)c1nc2c(F)cccc2s1	NF-kB neuron act 5.4
Cc1cccc(C)c1NS(=O)(=O)c1ccc(OCCNS(C)(=O)=O)cc1	none
COc1ccc(-c2nnc(SCC(=O)NCc3ccco3)o2)cc1	none
Cc1cc(C)nc(Nc2n[nH]c(-c3ccccc3Br)n2)n1	none
COc1ccccc1NC(=O)COC(=O)/C=C/c1ccc2c(c1)OCO2	none
CCc1ccc(-c2csc(-c3c[nH]c4ccccc34)n2)cc1	STAT1 act 132
O=C(NC(Nc1nc2ccc([N+](=O)[O-])cc2s1)(C(F)(F)F)C(F)(F)F)c1ccccc1Cl	STAT1 inh 47.4, STAT3 inh 92.3
Cc1ccc2nc(COc3ccc(Cl)cc3)cc(=O)n2c1	STAT1 act 136
O=C(Cc1c(F)cccc1Cl)Nc1nc2ccccc2s1	STAT1 act 135.3
O=C(Nc1nccs1)c1ccc(-c2ccc(F)cc2)o1	STAT1 act 129, APP 5'UTR act 157
CNS(=O)(=O)c1c(C)cc(C)c(N(C)S(=O)(=O)c2ccccc2)c1C	none
COc1ccc(CCNC(=O)C(NS(=O)(=O)c2ccc3c(c2)CCN3C(C)=O)C(C)C)cc1OC (stereo not given)	none (no result: NF-kB neuron act)
COc1ccc(N2C(=O)CCC2=O)c(OC)c1	STAT1 act 140.4
Cc1ccc(OCC(=O)Nc2cccc(-c3nnc(-c4ccccc4)o3)c2)c(C)c1	STAT1 act 132
O=c1[nH]c2ccccc2nc1/C=C/c1ccc(Cl)cc1	STAT1 act 133, APP 5'UTR act 167
Cc1nn(-c2cc(N(S(C)(=O)=O)S(C)(=O)=O)c(Cl)cc2Cl)c(=O)n1C	none
COc1ccc(-c2csc(Nc3ncccc3C)n2)cc1OC	STAT1 act 141
COc1ccc(Br)cc1CNC(=O)Cc1c(C(=O)O)[nH]c2ccc(Cl)cc12	none
N#C/C(=C\c1ccccc1)c1nc2ncccc2[nH]1	none
Cn1c(SCc2ccc(F)cc2)nnc1-c1cccs1	STAT1 act 140.3
COc1ccc(-c2cc(C(=O)NCC3CCCO3)c3cc(C)ccc3n2)cc1 (stereo not given)	STAT1 act 133.3
O=C(O)c1ccc(N=NN2CCCCC2)cc1	STAT1 act 135
Fc1ccc(N/N=C/C=C/c2ccccc2)c(F)c1	STAT1 act 137
O=C(Nc1ccc2c(c1)ncn2-c1ccccc1)c1ccco1	STAT1 act 140
O=C(/C=C/Sc1ccccc1)c1ccc(Cl)cc1	NF-kB neuron act 6.25
CCn1nnc(NC(=O)c2ccc(C(C)(C)C)cc2)n1	NF-kB neuron act 3.7
O=c1cc(-c2ccccc2)[nH]c2nc3ccccc3n12	NF-kB neuron act 4.82
Nc1nc(-c2c[nH]c3ccccc23)cs1	none
CC(=O)c1cccc(NC(=O)CCOc2ccccc2)c1	none
O=C(N/N=C/c1ccccn1)c1ccco1	none
O=C(Nc1cccc(C(F)(F)F)c1)c1ccco1	none
COc1ccc2nc(NC(=O)c3ccccc3-c3ccccc3C(=O)O)sc2c1	none
C=CCNC(=O)C1(c2ccccc2)CC1(Cl)Cl (stereo not given)	none
Cc1ccsc1/C=C1\SC(N2CC(C)OC(C)C2)=NC1=O (stereo not given)	none
Cc1ccccc1-c1nc(-c2ccccn2)no1	STAT1 inh 77, STAT3 inh 99
Cn1cc(C(=O)Nc2ccc(F)c(Cl)c2)cn1	none
Cc1csc(NC(=O)c2ccc(S(C)(=O)=O)cc2)n1	STAT1 act 129.8
CCCc1ccc(OCc2ccc(C(=O)OC)o2)c(OC)c1	STAT1 act 132
CCN(C(=O)CN(C)Cc1cccc(Cl)c1Cl)c1c(N)n(Cc2ccccc2)c(=O)[nH]c1=O	none
Cn1c2ccccc2c2ncn(Cc3ccco3)c(=O)c21	none
CCCCOP(=O)(OCCCC)C(Nc1ccccc1)c1ccc2c(c1)OCO2 (stereo not given)	none
